From ChEMBL document CHEMBL3259588, “Anti-inflammatory drimane sesquiterpene lactones from an Aspergillus species” (Bioorg Med Chem, 2014) come the findings set out here.

The source made the active and inactive calls. The calls are words filed in the database; no cut-off is given here.

What all share (format): cell-based
Series [1] in a line: (§1) Inhibition of TNF-alpha/IFN-gamma/IL-1beta-induced human CXCL10 (972 bp) promoter activity expressed in human DLD1 cells after 24 hrs by luciferase reporter assay. The following applies: DLD-1, 24 h. Summed up:
(§2)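 DLD-1 in 24-well plates, switched to 0.5% FCS without antibiotics a day before lipofection (Lipofectamine 2000, 0.8 µg plasmid) with 972 bp CXCL10 promoter, NF-κB, GAS/Stat1 or ISRE luciferase reporters plus pRL-CMV. Stimulated 24 h with 10 ng/mL TNF-α, 10 ng/mL IFN-γ, 5 ng/mL IL-1β ± compound; Dual-Glo firefly/Renilla read. Stimulation-only = 100%; mean ± SEM, ≥3 experiments.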
A general note: A reporter such as luciferase makes a cellular process visible.

Series [2] relates to DLD-1. Described as §1. Summed up: as §2
Series [3] can be described thus: Inhibition of TNF-alpha/IFN-gamma/IL-1beta-induced human CXCL10 (972 bp) promoter activity expressed in human DLD1 cells after 24 hrs by […]-driven luciferase reporter assay. The following applies: DLD-1, 24 h. A digest of the protocol:
as §2

Series [4] concerns the target T1, Signal transducer and activator of transcription 1-alpha/beta (Homo sapiens) (UniProt P42224).
T1 sequence (whole entry): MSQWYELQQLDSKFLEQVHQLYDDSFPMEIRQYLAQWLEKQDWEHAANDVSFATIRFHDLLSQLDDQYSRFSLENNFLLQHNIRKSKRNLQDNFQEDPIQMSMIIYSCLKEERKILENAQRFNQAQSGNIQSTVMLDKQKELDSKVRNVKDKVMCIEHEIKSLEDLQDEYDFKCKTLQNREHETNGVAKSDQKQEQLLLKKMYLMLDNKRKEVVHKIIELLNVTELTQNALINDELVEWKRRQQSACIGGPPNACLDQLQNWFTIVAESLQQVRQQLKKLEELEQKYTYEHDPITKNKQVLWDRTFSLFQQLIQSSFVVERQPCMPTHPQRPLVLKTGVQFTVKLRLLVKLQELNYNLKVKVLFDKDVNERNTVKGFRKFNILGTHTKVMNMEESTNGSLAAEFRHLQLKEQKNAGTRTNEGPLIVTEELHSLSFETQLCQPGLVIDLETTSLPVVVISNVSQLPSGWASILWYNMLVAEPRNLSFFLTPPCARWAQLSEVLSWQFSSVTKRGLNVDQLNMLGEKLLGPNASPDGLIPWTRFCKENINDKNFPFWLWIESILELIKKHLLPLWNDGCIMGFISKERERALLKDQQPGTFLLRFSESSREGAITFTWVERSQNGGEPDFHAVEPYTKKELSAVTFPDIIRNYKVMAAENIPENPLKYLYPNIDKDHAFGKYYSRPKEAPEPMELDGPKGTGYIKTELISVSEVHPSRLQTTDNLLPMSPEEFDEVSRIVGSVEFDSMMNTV
Briefly: Inhibition of Stat1 (unknown origin)-induced human CXCL10 (972 bp) promoter activity expressed in TNF-alpha/IFN-gamma/IL-1beta-stimulated human DLD1 cells after 24 hrs by luciferase reporter assay. The following applies: DLD-1. A digest of the protocol: as §2

The test system of series [5] is DLD-1. Briefly: Inhibition of TNF-alpha/IFN-gamma/IL-1beta-induced human CXCL10 (972 bp) promoter activity expressed in human DLD1 cells assessed as CXCL10 gene expression at 131.5 uM after 5 hrs by RT-PCR method relative to untreated-control. A digest of the protocol:
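Cells starved 16 h (0.5% FCS), compound pretreatment 1 h, then TNF-α 10 ng/mL/IFN-γ 10 ng/mL/IL-1β 5 ng/mL for 5 h. Total RNA analysed by two-step qRT-PCR for cxcl10, gapdh-corrected (Pfaffl); induced vs uninduced and treated-induced vs untreated-induced (100%).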

Series [6] in a line: Cytotoxicity against human DLD1 cells up to 158 uM after 48 hrs by XTT assay. The settings on record: dld-1, 48 h. Summed up:
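DLD-1 cells (RPMI 1640, 25 mM HEPES, 10% FCS, 37 °C, 5% CO2) exposed to compound for 48 h; viability read as XTT reduction to coloured formazan.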
On the technique in general: Tetrazolium assays rely on reduction of a dye to a coloured formazan, in cell work by metabolically active cells.

Series [7] relates to DLD-1. Briefly: Inhibition of TNF-alpha/IFN-gamma/IL-1beta-induced human CXCL10 (972 bp) promoter activity expressed in human DLD1 cells assessed as reduction in CXCL10 expression pretreated at 131.5 uM for 1 hr prior to 16 hrs cytokine challenge by proteome profiling method relative to untreated-control. Summed up:
(§3)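 DLD-1 starved 16 h in 0.5% FCS, seeded 5×10^6 cells/mL, pretreated 1 h with compound, then stimulated 16 h with 10 ng/mL TNF-α, 10 ng/mL IFN-γ, 5 ng/mL IL-1β. Supernatant cytokines/chemokines detected on Human Cytokine Array Panel A antibody array.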

Series [8] concerns DLD-1. Briefly: Inhibition of TNF-alpha/IFN-gamma/IL-1beta-induced human CXCL10 (972 bp) promoter activity expressed in human DLD1 cells assessed as reduction in MIF expression pretreated at 131.5 uM for 1 hr prior to 16 hrs cytokine challenge by proteome profiling method relative to untreated-control. A digest of the protocol:
as §3

For series [9], the system named is DLD-1. As to the kind of experiment: Inhibition of TNF-alpha/IFN-gamma/IL-1beta-induced human CXCL10 (972 bp) promoter activity expressed in human DLD1 cells assessed as reduction in IL8 expression pretreated at 131.5 uM for 1 hr prior to 16 hrs cytokine challenge by proteome profiling method relative to untreated-control. Summed up: as §3
Series [10] concerns DLD-1. Briefly: Inhibition of TNF-alpha/IFN-gamma/IL-1beta-induced human CXCL10 (972 bp) promoter activity expressed in human DLD1 cells assessed as reduction in CXCL1 expression pretreated at 131.5 uM for 1 hr prior to 16 hrs cytokine challenge by proteome profiling method relative to untreated-control. A digest of the protocol: as §3
Series [11] concerns DLD-1. Briefly: Inhibition of TNF-alpha/IFN-gamma/IL-1beta-induced human CXCL10 (972 bp) promoter activity expressed in human DLD1 cells assessed as reduction in IL1-beta expression pretreated at 131.5 uM for 1 hr prior to 16 hrs cytokine challenge by proteome profiling method relative to untreated-control. Summed up:
as §3

In series [12] the test system is DLD-1. As to the kind of experiment: Inhibition of TNF-alpha/IFN-gamma/IL-1beta-induced human CXCL10 (972 bp) promoter activity expressed in human DLD1 cells assessed as reduction in IL-27 expression pretreated at 131.5 uM for 1 hr prior to 16 hrs cytokine challenge by proteome profiling method relative to untreated-control. A digest of the protocol: as §3
Series [13] relates to DLD-1. Briefly: Inhibition of TNF-alpha/IFN-gamma/IL-1beta-induced human CXCL10 (972 bp) promoter activity expressed in human DLD1 cells assessed as reduction in TNF-alpha expression pretreated at 131.5 uM for 1 hr prior to 16 hrs cytokine challenge by proteome profiling method relative to untreated-control. Summed up: as §3
The target in series [14] is T2, Nuclear factor NF-kappa-B complex (Homo sapiens) (UniProt Q00653+P19838+Q04206). As to the kind of experiment: Inhibition of NF-kappaB (unknown origin) expressed human DLD1 cells assessed as reduction in IL1-beta gene expression pretreated at 67.75 uM for 1 hr by RT-PCR method relative to untreated-control. The following applies: DLD-1. Summed up: (§4)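 DLD-1 seeded 5×10^5 cells/mL, grown 24 h, starved 16 h in 0.5% FCS, pretreated with compound 1 h, then stimulated with 10 ng/mL TNF-α, 10 ng/mL IFN-γ, 5 ng/mL IL-1β for 5 h. tnf-α, il-1β, inos mRNA by two-step qRT-PCR, Pfaffl relative quantification, normalised to gapdh; stimulated-untreated control = 100%. Mean ± SEM, three independent experiments.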
T2 sequence (P19838 whole entry, looked up): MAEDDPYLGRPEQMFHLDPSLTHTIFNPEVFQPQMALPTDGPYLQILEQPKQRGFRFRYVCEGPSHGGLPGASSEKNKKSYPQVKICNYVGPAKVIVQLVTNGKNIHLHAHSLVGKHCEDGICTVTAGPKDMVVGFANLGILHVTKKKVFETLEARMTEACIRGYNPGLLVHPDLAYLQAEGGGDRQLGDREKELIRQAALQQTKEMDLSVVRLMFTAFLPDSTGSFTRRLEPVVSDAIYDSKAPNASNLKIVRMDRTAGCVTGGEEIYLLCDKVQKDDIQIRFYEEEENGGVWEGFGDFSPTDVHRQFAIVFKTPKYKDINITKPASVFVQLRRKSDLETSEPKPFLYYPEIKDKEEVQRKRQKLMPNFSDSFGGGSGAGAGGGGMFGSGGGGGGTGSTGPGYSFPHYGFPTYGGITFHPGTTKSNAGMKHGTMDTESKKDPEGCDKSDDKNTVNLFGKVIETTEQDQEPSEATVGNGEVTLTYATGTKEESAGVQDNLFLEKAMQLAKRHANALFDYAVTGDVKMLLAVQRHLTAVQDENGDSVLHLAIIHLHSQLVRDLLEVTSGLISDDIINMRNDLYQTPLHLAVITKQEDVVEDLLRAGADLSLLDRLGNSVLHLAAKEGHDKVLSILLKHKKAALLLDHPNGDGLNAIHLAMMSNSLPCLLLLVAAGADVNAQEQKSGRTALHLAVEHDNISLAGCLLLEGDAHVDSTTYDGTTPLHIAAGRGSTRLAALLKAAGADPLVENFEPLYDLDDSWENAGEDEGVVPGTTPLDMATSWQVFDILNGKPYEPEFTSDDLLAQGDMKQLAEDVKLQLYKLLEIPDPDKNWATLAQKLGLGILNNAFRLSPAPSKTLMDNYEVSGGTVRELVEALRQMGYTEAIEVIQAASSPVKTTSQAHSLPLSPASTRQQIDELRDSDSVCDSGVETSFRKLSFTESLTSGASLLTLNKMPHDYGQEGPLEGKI
T2 sequence (Q00653 whole entry, looked up): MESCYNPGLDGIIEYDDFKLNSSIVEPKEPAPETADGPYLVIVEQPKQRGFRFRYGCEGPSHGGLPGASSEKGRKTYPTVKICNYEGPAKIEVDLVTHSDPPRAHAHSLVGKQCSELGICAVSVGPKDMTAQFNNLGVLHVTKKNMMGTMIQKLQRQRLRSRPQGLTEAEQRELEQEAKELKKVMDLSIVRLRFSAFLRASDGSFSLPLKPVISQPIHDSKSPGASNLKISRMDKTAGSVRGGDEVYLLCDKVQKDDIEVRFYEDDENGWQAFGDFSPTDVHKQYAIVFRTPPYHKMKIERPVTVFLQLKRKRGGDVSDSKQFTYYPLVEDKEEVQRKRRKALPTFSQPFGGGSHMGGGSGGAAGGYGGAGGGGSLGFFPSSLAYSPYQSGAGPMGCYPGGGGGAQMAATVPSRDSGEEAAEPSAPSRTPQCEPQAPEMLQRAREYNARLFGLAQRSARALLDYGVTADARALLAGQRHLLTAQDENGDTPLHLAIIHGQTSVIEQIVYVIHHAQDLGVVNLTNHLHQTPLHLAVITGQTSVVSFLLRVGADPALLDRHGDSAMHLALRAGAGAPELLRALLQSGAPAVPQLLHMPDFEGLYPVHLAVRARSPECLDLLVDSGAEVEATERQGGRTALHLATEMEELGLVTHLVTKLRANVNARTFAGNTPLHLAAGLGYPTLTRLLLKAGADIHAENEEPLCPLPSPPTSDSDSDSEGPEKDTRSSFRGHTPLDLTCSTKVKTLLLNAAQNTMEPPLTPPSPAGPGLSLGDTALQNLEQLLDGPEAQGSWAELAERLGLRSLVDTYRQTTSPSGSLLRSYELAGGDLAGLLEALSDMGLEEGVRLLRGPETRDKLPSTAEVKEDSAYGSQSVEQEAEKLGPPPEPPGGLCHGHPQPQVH
T2 sequence (Q04206 whole entry, looked up): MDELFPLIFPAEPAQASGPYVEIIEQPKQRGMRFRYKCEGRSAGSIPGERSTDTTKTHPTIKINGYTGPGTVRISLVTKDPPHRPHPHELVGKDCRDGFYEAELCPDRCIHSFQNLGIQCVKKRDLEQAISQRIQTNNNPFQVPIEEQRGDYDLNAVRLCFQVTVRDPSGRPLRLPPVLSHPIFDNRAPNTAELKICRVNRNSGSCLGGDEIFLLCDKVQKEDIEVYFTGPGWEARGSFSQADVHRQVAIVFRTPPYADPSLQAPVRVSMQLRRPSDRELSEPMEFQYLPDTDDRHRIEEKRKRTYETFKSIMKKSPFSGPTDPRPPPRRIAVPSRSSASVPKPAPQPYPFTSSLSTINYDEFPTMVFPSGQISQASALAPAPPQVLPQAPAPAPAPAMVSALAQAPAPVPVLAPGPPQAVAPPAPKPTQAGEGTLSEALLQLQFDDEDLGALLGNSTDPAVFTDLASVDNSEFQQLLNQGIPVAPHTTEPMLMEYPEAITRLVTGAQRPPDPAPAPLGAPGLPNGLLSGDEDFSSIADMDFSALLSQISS

The target in series [15] is T2, Nuclear factor NF-kappa-B complex (Homo sapiens). As to the kind of experiment: Inhibition of NF-kappaB (unknown origin) expressed human DLD1 cells assessed as reduction in TNF-alpha gene expression pretreated at 67.75 uM for 1 hr by RT-PCR method relative to untreated-control. The following applies: DLD-1. Summed up:
as §4

The target is the same in series [16]. As to the kind of experiment: Inhibition of NF-kappaB (unknown origin) expressed human DLD1 cells assessed as reduction in iNOS gene expression pretreated at 67.75 uM for 1 hr by RT-PCR method relative to untreated-control. The following applies: DLD-1. Summed up: as §4
Series [17] addresses T1, Signal transducer and activator of transcription 1-alpha/beta (Homo sapiens). Briefly: Inhibition of Stat1 (unknown origin) expressed human DLD1 cells assessed as reduction in IL1-beta gene expression pretreated at 67.75 uM for 1 hr by RT-PCR method relative to untreated-control. The settings on record: DLD-1. A digest of the protocol: as §4
The target is the same in series [18]. Briefly: Inhibition of Stat1 (unknown origin) expressed human DLD1 cells assessed as reduction in TNF-alpha gene expression pretreated at 67.75 uM for 1 hr by RT-PCR method relative to untreated-control. The following applies: DLD-1. A digest of the protocol: as §4
For series [19] the target is unchanged. As to the kind of experiment: Inhibition of Stat1 (unknown origin) expressed in human DLD1 cells assessed as reduction in iNOS gene expression pretreated at 67.75 uM for 1 hr by RT-PCR method relative to untreated-control. The settings on record: DLD-1. A digest of the protocol: as §4

Consider `CCCCCC(=O)O[C@@H]1C=C2COC(=O)[C@]2(O)[C@@]2(C)[C@H](O)CCC(C)(C)[C@H]12`, for which the IC50 – broadly, the midpoint of a concentration-inhibition curve – in [1] was 55 µM; in series [3] it was 49 µM. For the same molecule, the inhibition result (in the series on DLD-1 [2]; in series [4]) was “Dose-dependent effect” each time. In addition, the inhibition entry with DLD-1 [5], in the series with DLD-1 [7], in the series on DLD-1 [8], with DLD-1 [9], with DLD-1 [10] and in the series on DLD-1 [11] was “Active” in each case. The inhibition result (in the series on DLD-1 [12]; with DLD-1 [13]; in [14]; in series [15]; in series [16]; in series [17]) was “Active” each time. In addition, the inhibition entry in [18] and in series [19] was “Active” in each case. Also, the Activity result in series [6] was “Non-toxic”.
